Measurements from ChEMBL document CHEMBL1250478 (J Med Chem, 2010).
The source made the active and inactive calls. No cut-off for these calls is given here.

Assays:
[1] = Therapeutic index, ratio of IC50 for mice (Mus musculus) spleen lymphocytes to IC50 for chloroquine-resistant Plasmodium falciparum Dd2; format: tissue-based; conditions: read-out: Ratio IC50
[2] = test system: Plasmodium falciparum; assay: Ratio of compound IC50 to chloroquine IC50 for chloroquine-resistant Plasmodium falciparum 7G8; format: functional
[3] = test system: Plasmodium falciparum; assay: Ratio of compound IC50 to chloroquine IC50 for chloroquine-resistant Plasmodium falciparum Dd2; format: functional
[4] = test system: Plasmodium falciparum; assay: Ratio of compound IC50 to chloroquine IC50 for chloroquine-sensitive Plasmodium falciparum D6; format: functional
[5] = Drug level in chloroquine-sensitive Plasmodium falciparum Dd2 digestive vacuole assessed as ratio of drug level in vacuole to medium at 5 uM after 1 hr; format: ADME; conditions: plasmodium falciparum dd2, 1 h, in the assay text read “chloroquine-resistant” for “chloroquine-sensitive”
In short: (§1)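 Sorbitol-synchronized mature trophozoites (about 10% parasitemia) in 5 mL complete medium, drug at about 5 µM initial medium concentration. Medium sampled over time and analyzed by C18 HPLC. NH4Cl (10 mM) added 10 min before sampling to release accumulated drug; uptake is the difference from the 1 h level. DV concentration assumes 6 × 10^7 PRBCs and a 4 fL DV. Accumulation ratio is DV/medium concentration.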

[6] = molecular target: Heme; assay: Binding affinity to heme after 4 hrs by equilibrium binding assay
In short: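 Heme stock in NaOH, diluted to 5 µM in 100 mM phosphate buffer pH 5.7 and equilibrated 4 h. Optical titration by successive addition of compound, with pH held within ±0.05. Apparent dissociation constants from nonlinear least-squares fitting, assuming 2:1 heme:drug stoichiometry.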

[7] = Inhibition of beta-hematin formation after 24 hrs; format: functional
In short: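 40 µM heme in 0.67 M sodium acetate pH 4.8 with 0.0005 g/L Tween20, compound at 0–1000 µM. Incubated 24 h at 37 °C in the dark, then read at 415/630 nm. IC50 taken as (Dmax − Dinitial)/2. Duplicate assays, run twice.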

[8] = test system: Plasmodium falciparum; assay: Antiplasmodial activity against chloroquine-sensitive Plasmodium falciparum D6 early trophozoites infected in NMRI mice (Mus musculus) RBC assessed as inhibition of hemozoin formation at 100 nM after 24 hrs by microscopic analysis; format: functional, organism-based
In short: (§2)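 Ring-stage D6 parasites synchronized with 5% sorbitol, suspended at 1% hematocrit and drug added from 1 mM stock. Incubated 24 h at 37 °C under 5% O2/5% CO2/90% N2 alongside a no-drug control. Giemsa-stained smears were used for parasitemia and for microscopic examination of hemozoin and parasite morphology.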

[9] = test system: Plasmodium falciparum; assay: Inhibition of hemozoin formation in early trophozoites of chloroquine-sensitive Plasmodium falciparum D6 infected in RBC assessed as enlarged digestive vacuole at 100 nM after 24 hrs by microscopic analysis; format: functional, organism-based; in short: as §2
[10] = test system: Plasmodium berghei; assay: Antiplasmodial activity against Plasmodium berghei infected in NMRI mice (Mus musculus) assessed as parasitaemia level at 30 mg/kg, perorally administered as single dose measured after 3 days relative to control; format: functional; conditions: route oral
In short: (§3)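 P. berghei blood diluted in saline to 10^8 parasitized erythrocytes/mL; 0.2 mL given i.v. to groups of 3 female NMRI mice (controls 5). Compounds dosed at 10 ml/kg either once on day 1 (oral gavage or subcutaneous) or orally at 4, 24, 48, 72 h post-infection. Parasitemia read by FACS on 100,000 RBCs from tail blood on day 3 (single dose) or day 4 (quadruple dose). Activity = % reduction versus control mean. Survival monitored to 30 days.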

[11] = test system: Plasmodium berghei; assay: Antiplasmodial activity against Plasmodium berghei infected in NMRI mice (Mus musculus) assessed as survival rate at 30 mg/kg, perorally administered as single dose; format: functional; conditions: route oral; in short: as §3
[12] = Drug level in NMRI mice (Mus musculus) erythrocytes infected with chloroquine-sensitive Plasmodium falciparum D6 after 1 hr; format: ADME, cell-based; conditions: erythrocyte; in short: as §1
[13] = test system: Plasmodium berghei; assay: Antiplasmodial activity against Plasmodium berghei infected in NMRI mice (Mus musculus) assessed as survival rate at 30 mg/kg, perorally administered as 4 consecutive doses measured post last dose; format: functional; conditions: route oral; in short: as §3
[14] = test system: Plasmodium berghei; assay: Antiplasmodial activity against Plasmodium berghei infected in NMRI mice (Mus musculus) assessed as parasitaemia level at 30 mg/kg, perorally administered as 4 consecutive doses measured after 3 days post last dose relative to control; format: functional; conditions: route oral; in short: as §3
[15] = test system: Plasmodium berghei; assay: Antiplasmodial activity against Plasmodium berghei infected in NMRI mice (Mus musculus) assessed as survival rate at 30 mg/kg, subcutaneously administered as single dose; format: functional; conditions: route subcutaneous; in short: as §3
[16] = test system: Plasmodium berghei; assay: Antiplasmodial activity against Plasmodium berghei infected in NMRI mice (Mus musculus) assessed as parasitaemia level at 30 mg/kg, subcutaneously after 3 days relative to control; format: functional; conditions: route subcutaneous; in short: as §3
[17] = Drug level in chloroquine-sensitive Plasmodium falciparum D6 digestive vacuole after 1 hr; format: ADME; conditions: plasmodium falciparum d6, 1 h; in short: as §1
[18] = Drug level in chloroquine-sensitive Plasmodium falciparum D6 digestive vacuole assessed as ratio of drug level in vacuole to medium at 5 uM after 1 hr; format: ADME; conditions: plasmodium falciparum d6, 1 h; in short: as §1
[19] = Drug level in erythrocytes infected with chloroquine-resistant Plasmodium falciparum Dd2 after 1 hr; conditions: erythrocyte
[20] = test system: Plasmodium falciparum; assay: Antiplasmodial activity against chloroquine-resistant Plasmodium falciparum Dd2 early trophozoites infected in NMRI mice (Mus musculus) RBC assessed as inhibition of hemozoin formation at 100 nM after 24 hrs by microscopic analysis; format: functional, organism-based
In short: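 D6 and Dd2 cultures synchronized to ring stage with 5% sorbitol, suspended at 1% hematocrit and exposed to drug (from 1 mM stock) for 24 h at 37 °C under 5% O2/5% CO2/90% N2. Giemsa-stained smears examined by microscopy for hemozoin, parasitemia and parasite morphology.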

[21] = test system: Plasmodium falciparum; assay: Antiplasmodial activity against synchronized chloroquine-sensitive Plasmodium falciparum D6 infected in NMRI mice (Mus musculus) RBC assessed as inhibition of hemozoin formation at 1000 nM after 24 hrs by colorimetric analysis; format: functional, organism-based
In short: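 D6 cultures synchronized with sorbitol, held at 1% hematocrit, drug-treated 24 h at 37 °C. Parasites freeze-thawed, then lysed 30 min at 37 °C in saponin/Triton X-100 buffer. Hemozoin pelleted at 215,000 g, washed with acetone and PBS, dissolved 2 h in 0.2 N NaOH. Heme read at A400 (ε 91,000 cm-1M-1) and expressed per parasitized erythrocyte. A 0 h culture gave the baseline.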

[22] = test system: Plasmodium falciparum; assay: Antiplasmodial activity against synchronized chloroquine-resistant Plasmodium falciparum Dd2 infected in NMRI mice (Mus musculus) RBC assessed as inhibition of hemozoin formation at 1000 nM after 24 hrs by colorimetric analysis; format: functional, organism-based
In short: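 Sorbitol-synchronized D6 and Dd2 cultures at 1% hematocrit were drug-treated for 24 h at 37 °C. Parasites were freed by freeze-thaw and saponin/Triton lysis buffer (37 °C, 30 min). Hemozoin was pelleted at 215,000 g, washed with acetone and PBS, then dissolved in 0.2 N NaOH. Heme was quantified by A400 (ε 91,000 cm-1M-1) per parasitized erythrocyte. Baseline was taken from 0 h culture.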

[23] = Solubility of the compound; format: physicochemical

SMILES	selectivity ratio [1]	Ratio IC50 [2]	Ratio IC50 [3]	Ratio IC50 [4]	Kd [6] [µM]	further results
Clc1ccc2c(NCCCN3CCCN(C(c4ccccc4)c4ccccc4)CC3)ccnc2c1	171	15	4.1	4.8		
CN(CCCNc1ccnc2cc(Cl)ccc12)CCCN1c2ccccc2CCc2ccccc21	132	4	5.3	2.9	8.6	Ratio [5]: 38000; IC50 [7]: 9 µM; inhibition [8]: inactive; inhibition [9]: Active; Activity [10]: <40%; Survival [11]: 3 days; Drug uptake [12]: 1.6 ×10⁻⁸ mol; Survival [13]: 8 days; Activity [14]: 96%; Survival [15]: 7 days; Activity [16]: 92%; Drug uptake [17]: 65000 µM; Ratio [18]: 32000; Drug uptake [19]: 1.8 ×10⁻⁸ mol
Clc1ccc(C(c2ccccc2)N2CCN(CCCNc3ccnc4cc(Cl)ccc34)CC2)cc1 (stereo not drawn)	229	12	3.5	3.2		
Clc1ccc2c(NCCN3CCCN(C4c5ccccc5-c5ccccc54)CC3)ccnc2c1	260	41	9.6	9.2		
Clc1ccc2c(NCCCN3CCCN(C4c5ccccc5-c5ccccc54)CC3)ccnc2c1	167	56	15	21		
Clc1ccc2c(NCCCN3CCNCC3)ccnc2c1	3380		6.8	4.3		
CN(CCCN1c2ccccc2CCc2ccccc21)CCNc1ccnc2cc(Cl)ccc12	269	21	5.2	3.6	7.3	IC50 [7]: 10 µM
Fc1ccc(C(c2ccc(F)cc2)N2CCN(CCCNc3ccnc4cc(Cl)ccc34)CC2)cc1	1710	34	2.4	2		
Clc1ccc(C(c2ccccc2)N2CCN(CCNc3ccnc4cc(Cl)ccc34)CC2)cc1 (stereo not drawn)	700	10	2	2.6		
Clc1ccc2c(NCCCN3CCN(CC(c4ccccc4)c4ccccc4)CC3)ccnc2c1	6970	3.4	3.3	0.5		
Clc1ccc2c(NCCN3CCN(C(c4ccccc4)c4ccccc4)CC3)ccnc2c1	528	4.3	3.6	1	3.3	IC50 [7]: 2.5 µM; Activity [10]: >99.9%; Survival [11]: 8 days; Survival [13]: 16 days; Activity [14]: >99.9%; Survival [15]: 3 days; Activity [16]: <40%
OCCN1CCN(C(c2ccccc2)c2ccccc2)CC1	> 50	>2500	>2500	>2500		
Clc1ccc2c(NCCCN3CCN(C4C5CC6CC(C5)CC4C6)CC3)ccnc2c1 (stereo not drawn)	69400	10	1.8	0.8	2.5	IC50 [7]: 14 µM
CCN(CC)CCCC(C)Nc1ccnc2cc(Cl)ccc12 (stereo not drawn) [CHLOROQUINE]						inhibition [20]: inactive; inhibition [8]: inactive; inhibition [21]: Active; inhibition [22]: Active; Survival [11]: 9 days; Drug uptake [12]: 0.7 ×10⁻⁸ mol; Survival [13]: 23 days; Survival [15]: 10 days; Drug uptake [19]: 0.5 ×10⁻⁸ mol
Clc1ccc2c(NCCCCN3CCN(C(c4ccccc4)c4ccccc4)CC3)ccnc2c1	846	7.2	1.3	1.3		
Clc1ccc2c(NCCCN3CCN(C(c4ccccc4)(c4ccccc4)c4ccccc4)CC3)ccnc2c1	13600	10	4.2	2	5.4	solubility [23]: Insoluble; Activity [10]: 99.7%; Survival [11]: 7 days; Survival [13]: 20 days; Activity [14]: >99.9%; Survival [15]: 3 days; Activity [16]: <40%
Clc1ccc(C(c2ccccc2)N2CCCN(CCCNc3ccnc4cc(Cl)ccc34)CC2)cc1 (stereo not drawn)	158	22	5.7	6.6		
Clc1ccc2c(NCCCN3CCN(C(c4ccccc4)c4ccccc4)CC3)ccnc2c1	423	11	2.6	1.9	3	IC50 [7]: 3.5 µM
